Data: publication PMC9884086 (Journal of Medicinal Chemistry, 2023)
One block for each compound: values may come before it.

What was measured:
Human PDE10A2 = Human PDE10A2 (Homo sapiens, UniProt Q9Y233); assay: PDE10A fluorescence polarization; assay type: biochemical
[1] = test system: other PDE enzyme families (PDE1–PDE11); assay: PDE selectivity over the other PDE enzyme families; assay type: biochemical; details: tables 1 and 2; over other PDEs
Passive permeability = assay type: in vitro ADME; details: not told
[2] = molecular target: full length human PDE10A2 (Homo sapiens, UniProt Q9Y233); assay: Surface plasmon resonance binding kinetics; details: SPR
Chain of full length human PDE10A2 (Q9Y233 715-1055): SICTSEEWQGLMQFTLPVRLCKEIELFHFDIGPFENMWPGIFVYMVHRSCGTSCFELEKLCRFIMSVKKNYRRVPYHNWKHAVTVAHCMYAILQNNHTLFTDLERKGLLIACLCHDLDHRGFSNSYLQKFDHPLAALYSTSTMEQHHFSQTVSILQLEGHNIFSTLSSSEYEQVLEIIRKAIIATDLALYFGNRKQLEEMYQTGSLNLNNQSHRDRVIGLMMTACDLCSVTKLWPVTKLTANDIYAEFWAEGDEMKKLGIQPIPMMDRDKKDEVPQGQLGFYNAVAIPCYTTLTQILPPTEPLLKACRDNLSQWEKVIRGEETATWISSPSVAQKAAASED

Iks = Iks (Homo sapiens, UniProt P51787); assay: Ion channel profile, Iks; assay type: cell-based
Chain of Iks (P51787 whole entry): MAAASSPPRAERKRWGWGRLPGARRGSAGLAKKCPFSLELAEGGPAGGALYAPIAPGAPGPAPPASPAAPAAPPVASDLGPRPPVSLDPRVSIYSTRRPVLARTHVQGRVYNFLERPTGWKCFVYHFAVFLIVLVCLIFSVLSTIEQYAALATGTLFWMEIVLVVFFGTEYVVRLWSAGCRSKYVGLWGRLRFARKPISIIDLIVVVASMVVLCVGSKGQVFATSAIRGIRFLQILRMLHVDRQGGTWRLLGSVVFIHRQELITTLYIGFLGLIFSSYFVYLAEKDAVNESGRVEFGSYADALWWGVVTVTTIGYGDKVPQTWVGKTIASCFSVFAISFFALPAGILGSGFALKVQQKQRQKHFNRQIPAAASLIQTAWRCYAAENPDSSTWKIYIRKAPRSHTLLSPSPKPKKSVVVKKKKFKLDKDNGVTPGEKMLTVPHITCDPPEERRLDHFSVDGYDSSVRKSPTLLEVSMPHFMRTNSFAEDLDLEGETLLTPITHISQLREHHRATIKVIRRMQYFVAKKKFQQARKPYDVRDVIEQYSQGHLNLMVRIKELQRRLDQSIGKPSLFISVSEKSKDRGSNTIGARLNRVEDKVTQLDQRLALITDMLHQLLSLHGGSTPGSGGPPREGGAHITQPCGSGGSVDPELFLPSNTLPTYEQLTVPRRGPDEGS

5-strain Ames test = assay: Microbial mutagenesis assay; assay type: cell-based
[3] = test system: Chinese hamster ovary cells; assay: Assay for chromosomal aberrations; assay type: cell-based
PDE10A = molecular target: T1, PDE10A (Rattus norvegicus, UniProt Q9QYJ6); assay: In vivo PDE10A enzyme occupancy in rat striatum with [3H]MK-8193; design: species or system Wistar–Hannover rats
T1 sequence (Q9QYJ6 1-794): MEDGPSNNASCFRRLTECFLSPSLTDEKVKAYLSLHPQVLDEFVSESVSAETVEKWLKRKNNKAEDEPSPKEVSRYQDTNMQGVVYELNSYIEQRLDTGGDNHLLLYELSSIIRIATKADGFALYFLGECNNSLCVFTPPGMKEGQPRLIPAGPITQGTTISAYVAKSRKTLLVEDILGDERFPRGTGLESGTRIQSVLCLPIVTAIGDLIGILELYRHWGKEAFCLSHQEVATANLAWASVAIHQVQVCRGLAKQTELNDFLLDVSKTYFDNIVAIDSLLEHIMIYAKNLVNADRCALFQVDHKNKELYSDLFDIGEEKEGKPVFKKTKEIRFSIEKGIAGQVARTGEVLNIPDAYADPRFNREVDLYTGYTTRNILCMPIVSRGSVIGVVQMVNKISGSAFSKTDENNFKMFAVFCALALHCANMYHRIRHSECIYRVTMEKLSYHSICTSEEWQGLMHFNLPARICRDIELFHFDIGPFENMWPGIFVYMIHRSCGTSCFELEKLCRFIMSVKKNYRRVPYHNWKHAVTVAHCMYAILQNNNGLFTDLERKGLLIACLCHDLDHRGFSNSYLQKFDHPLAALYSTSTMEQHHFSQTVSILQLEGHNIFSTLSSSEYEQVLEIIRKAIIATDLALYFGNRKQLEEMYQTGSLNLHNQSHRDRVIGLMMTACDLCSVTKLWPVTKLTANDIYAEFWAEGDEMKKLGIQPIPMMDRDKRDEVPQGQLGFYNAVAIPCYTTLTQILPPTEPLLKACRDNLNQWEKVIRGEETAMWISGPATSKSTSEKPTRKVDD

[4] = test system: MK-801-induced locomotor activity in rats; assay: MK-801-induced psychomotor; assay type: in vivo; details: MK-801 model, striatal occupancy derived from plasma exposures
[5] = test system: novel objection recognition in rats; assay: Novel objection recognition assay; assay type: in vivo; details: for novel objection recognition: rats, vs vehicle, p <0.05
Summary of the method: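 Rats dosed orally with test compound; donepezil 0.56 mg/kg as reference. Plasma was taken 1 h post dose at the end of the behavioral study (n = 4/group). Striatal PDE10A occupancy was derived from these end-of-study plasma exposures. Significance was tested against vehicle.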

[6] = test system: circulating levels of prolactin; assay: Circulating prolactin in rats; assay type: in vivo; details: data not shown
Weight gain in rats = assay type: in vivo; details: data not shown
catalepsy in the rats = assay: Catalepsy in rats; assay type: in vivo; details: compared with atypical antipsychotics, data not shown
[7] = test system: acute episode of schizophrenia; details: patients experiencing an acute episode of schizophrenia; cited from earlier work

Chain of Human PDE10A2 (Q9Y233 267-1055): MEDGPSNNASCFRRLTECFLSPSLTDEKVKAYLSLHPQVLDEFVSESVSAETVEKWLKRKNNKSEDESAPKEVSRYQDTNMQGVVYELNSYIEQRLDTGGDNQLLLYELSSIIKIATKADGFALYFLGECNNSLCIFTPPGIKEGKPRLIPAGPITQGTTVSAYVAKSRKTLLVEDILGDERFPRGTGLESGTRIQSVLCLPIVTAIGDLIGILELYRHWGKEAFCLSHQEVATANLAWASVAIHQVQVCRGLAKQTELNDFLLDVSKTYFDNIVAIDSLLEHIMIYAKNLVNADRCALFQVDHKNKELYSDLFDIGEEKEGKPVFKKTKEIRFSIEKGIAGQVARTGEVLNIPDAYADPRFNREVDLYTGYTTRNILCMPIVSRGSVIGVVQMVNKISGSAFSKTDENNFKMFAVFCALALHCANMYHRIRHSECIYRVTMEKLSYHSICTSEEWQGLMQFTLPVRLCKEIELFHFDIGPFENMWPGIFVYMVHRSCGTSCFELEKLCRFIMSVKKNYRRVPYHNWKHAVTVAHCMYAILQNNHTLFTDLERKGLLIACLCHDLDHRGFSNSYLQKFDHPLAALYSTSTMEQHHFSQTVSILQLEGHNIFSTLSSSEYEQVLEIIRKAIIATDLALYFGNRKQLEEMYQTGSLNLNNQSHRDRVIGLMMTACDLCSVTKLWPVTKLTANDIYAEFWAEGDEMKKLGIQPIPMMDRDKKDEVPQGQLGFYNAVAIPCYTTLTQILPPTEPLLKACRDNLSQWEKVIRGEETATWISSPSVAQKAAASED

LBE (ligand binding efficiency) (Human PDE10A2): 0.57
SMILES: Cc1c(Cl)nc(C2CC2)nc1Cl [Compound 1]

SMILES: Cc1ccc([C@H]2C[C@@H]2COc2cc(NCc3nnc(C)s3)nc(C)n2)nc1 [Compound 18, 2-Methyl-N-((5-methyl-1,3,4-thiadiazol-2-yl)methyl)-6-(((1S,2S)-2-(5-methylpyridin-2-yl)cyclopropyl)methoxy)pyrimidin-4-amine]
LBE (ligand binding efficiency) (Human PDE10A2): 0.54 | LLE (ligand-lipophilicity efficiency) (Human PDE10A2): 7.8 | PDE selectivity [1]: > 500,000 | Papp (Passive permeability): 35.4 to 42.6 ×10⁻⁶ cm/s | on-rate [2]: ~8.0 × 10^7 M^–1·s^–1 | reversibility of binding [2]: completely reversible | in vitro half-life on the enzyme ([2]; 25 °C): ~6.7 min | IC50 (Iks): > 30000 nM | microbial mutagenesis (5-strain Ames test) (5-strain Ames test): negative | chromosomal aberrations in Chinese hamster ovary cells [3]: negative | EC50 (PDE10A): 52 nM | maximal enzyme occupancy in the rat striatum (PDE10A; PO, higher plasma concentrations): full enzyme occupancy | enzyme occupancy at which efficacy was observed (and above) [4]: approximately 25% | enzyme occupancy at which significant effects were achieved (and above) ([5]; novel objection recognition, striatal occupancy derived from plasma exposures): approximately 29% | novel objection recognition ([5]; 0.16 and 0.25 mg/kg PO): efficacious | novel objection recognition ([5]; 0.16 and 0.25 mg/kg PO, listed as MK-8189 (18)): significantly improved recognition | effect on circulating levels of prolactin [6]: lack of effect | weight gain (Weight gain in rats): reduced weight gain | therapeutic window between antipsychotic-like effects and catalepsy (catalepsy in the rats): larger therapeutic window | antipsychotic efficacy, initial proof of concept [7]: evidence for antipsychotic efficacy

SMILES: COc1cc2c(cc1OC)C(=O)C(CC1CCN(Cc3ccccc3)CC1)C2 (stereo not shown) [donepezil, reference compound]
novel objection recognition ([5]; positive control 0.56 mg/kg): significantly improved recognition
